PPC-1+TRAIL kill – compounds killing PPC-1 cancer cells with TRAIL present (potentiator screen, no TRAIL-free arm); PPC-1 cells + TRAIL, ATPLite viability luminescence; cell killing (% activity), % at 4 µM or 5 µM; hit rate 0.41% among 220,000; AID 1443;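 active means cell killing above 50% in the first pass at 4 µM, then a duplicate retest at 5 µM averaging 50% or more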
Wee1 stabilizer – inhibitors of human Wee1 degradation; HeLa Luc-Wee1K328M stability, luciferase luminescence; 100% = proteasome inhibitor MG132 effect; reporter increase, % at 5 µM; hit rate 1.2% among 220,000; AID 1321;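 active means activation above the mean of all tested compounds plus 3 SD, set per screening run, cut at about 8.8% in these data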;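 further: cells exposed to compound for 20 h before luminescence read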
Target sequence (P30291 whole entry K328M): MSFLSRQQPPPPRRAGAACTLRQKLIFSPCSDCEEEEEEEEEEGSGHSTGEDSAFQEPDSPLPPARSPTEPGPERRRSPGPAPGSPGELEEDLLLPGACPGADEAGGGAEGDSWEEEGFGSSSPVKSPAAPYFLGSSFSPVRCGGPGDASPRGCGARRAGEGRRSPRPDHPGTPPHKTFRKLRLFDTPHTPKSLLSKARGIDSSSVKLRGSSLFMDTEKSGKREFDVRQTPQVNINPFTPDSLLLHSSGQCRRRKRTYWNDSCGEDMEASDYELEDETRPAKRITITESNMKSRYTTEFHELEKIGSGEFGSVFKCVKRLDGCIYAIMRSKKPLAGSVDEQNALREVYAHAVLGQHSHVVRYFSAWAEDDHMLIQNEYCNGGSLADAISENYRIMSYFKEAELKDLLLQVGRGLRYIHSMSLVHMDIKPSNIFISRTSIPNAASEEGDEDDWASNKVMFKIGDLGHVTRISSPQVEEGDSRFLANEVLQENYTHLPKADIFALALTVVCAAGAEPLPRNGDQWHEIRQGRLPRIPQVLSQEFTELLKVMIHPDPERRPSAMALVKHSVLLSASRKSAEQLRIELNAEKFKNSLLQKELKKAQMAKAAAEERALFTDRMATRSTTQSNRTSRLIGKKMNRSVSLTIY
TRAIL sens C8 – caspase-8 TRAIL sensitization; NB7+C8 cells + TRAIL, ATPlite viability luminescence; inhibition (viability loss, TRAIL sensitization), % at 10 µM; hit rate 1% among 360,000;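 active means compounds causing at least 50% loss of cell viability in the single-dose screen, relative to plate controls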
FLuc inh counter – Photinus pyralis luciferase inhibition counter-screen. P08659. ATPLite firefly luciferase biochemical luminescence, 10 min. inhibition, % at 10 µM. hit rate 1.5% among 200,000;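 active means inhibition above about 50% when tested at 10 µM, limit read from the data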
FLuc stim CS – affects firefly luciferase, flagging false hits in luciferase stimulation screens; P08659; ATPlite luciferase biochemical, luminescence, 10 min; 0 = ATP-free wells, 1 = DMSO control; activation factor at 10 µM; 200,000 tested, under 10 active;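 active means luciferase activation factor, scaled between plate controls, of at least 2 with compound at 10 µM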
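Assay system – cell-free luciferase reagent · Medium – PBS-based ATP solution · Dosing – test compounds dosed from 2 mM stocks in 100% DMSO · Timing – 10 min, room temperature · Technique – light output (luminescence) · Measure – luminescence gain marking luciferase activators · Controls – No-ATP low control, compound-free enzyme-plus-ATP high control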
PKD1 inh – PKD1 (human) kinase inhibition; Q15139; hit rate 0.056% among 200,000; PKD1 kinase fluorescence polarization assay; inhibition, % (concentration not given with the values); in the data active means inhibition above about 50%
Hits are given with their value; n = inactive; x = not tested or not shown. An excerpt weighted towards active compounds, which were near 2.2% of everything screened.

SMILES	PPC-1+TRAIL kill	Wee1 stabilizer	TRAIL sens C8	FLuc inh counter	FLuc stim CS	PKD1 inh
CC1(C)N=C(N)N=C(N)N1c1ccc(CCCCc2ccccc2)cc1	x	x	65	x	x	x
COC(=O)c1sc(NC(=S)NC(=O)c2ccccc2)nc1C	n	n	n	63.1	n	n
O=C(CCN1C(=O)NC2(CCCC2)C1=O)Nc1ccc(-c2nc3ccccc3s2)cc1	x	x	56.1	x	x	x
Cc1ccc(NC(=O)C(=O)Nc2ccc(C)cn2)nc1	n	n	n	n	n	n
FC(F)(F)c1cccc(CC2CN(Cc3ccccc3)Cc3ccccc3N2c2cc(Cl)cc(Cl)c2)c1 (configuration not stated)	x	x	60.3	x	x	x
O=C(N/N=C/c1c[nH]c2ccccc12)c1cc(-c2ccccc2)n[nH]1	n	n	n	n	n	n
CCn1c(=O)c2ccccc2n(Cc2cccc(C)c2)c1=O	x	x	n	x	x	x
COc1ccc(N(Cc2cc3cccc(C)c3[nH]c2=O)S(=O)(=O)c2ccc(OC)cc2)cc1	x	x	n	x	x	x
COc1ccc(-c2cc(C(=O)c3c(N)n(C)c(=O)n(C)c3=O)c3ccccc3n2)cc1OC	n	n	n	62	n	n
CC(NC(=O)CN1C(=O)NC2(CCc3ccccc32)C1=O)c1ccc2c(c1)OCCO2 (configuration not stated)	x	x	n	x	x	x
N#Cc1ccc(CO/N=C/c2ccccc2)cc1	n	n	n	n	n	n
O=C(N/N=C/c1cccs1)c1ccccn1	n	n	n	51	n	n
Cn1cccc1/C=C1\SC(=O)N(c2ccccc2)C1=O	n	n	n	52	n	n
NC(=O)c1ccccc1NC(=O)c1ccc2c(c1)OCO2	x	x	n	x	x	x
Cc1ccc(S(=O)(=O)N2CCCCC2C(=O)Nc2ccc(N(C)C)cc2)cc1 (configuration not stated)	x	x	n	x	x	x
Cc1cc(C)nc(NC(=O)c2ccc(Br)cc2)n1	x	x	n	x	x	x
COc1ccc(NC(=S)Nc2cccc3cnccc23)cc1	57	n	n	n	n	n
C=CCc1c(C)nc2ccc(C(=O)OCC)cc2c1Cl	n	n	n	n	n	n
O=c1c2ccsc2ncn1Cc1ccccc1F	n	14.8	n	n	n	n
Fc1ccccc1-c1nc2ccccc2[nH]1	n	n	n	55.4	n	n
COc1ccc(S(=O)(=O)N2CCC(C(=O)NC3CCCCC3)CC2)cc1C	x	x	n	x	x	x
COc1cccc(-c2cc(C(=O)N3CCOCC3)no2)c1	x	x	n	x	x	x
O=c1cc(-c2ccccc2)oc2cccc(O)c12	x	x	n	x	x	x
CC(O)CCC(=O)NCCNC(=O)CCC(C)O (configuration not stated)	n	n	n	n	n	n
O=C(Nc1ccn(Cc2ccccc2)n1)c1ccc(F)cc1	n	n	n	50	n	n
SMILES	PPC-1+TRAIL kill	Wee1 stabilizer	TRAIL sens C8	FLuc inh counter	FLuc stim CS	PKD1 inh
COc1ccc(CCNC(=O)c2ccc(SC)cc2OC)cc1	n	n	n	n	n	n
COC(=O)c1ccc(NC(=S)NNC(=O)CC(C)C)cc1	n	10.0	n	n	n	n
Cc1ccc(/C=N/NC(=O)NC23CC4CC(CC(C4)C2)C3)o1	n	10	n	x	x	x
CN(C)c1ccc(N=Nc2ccccc2Br)cc1	x	x	55.2	x	x	x
COC(=O)Nc1ccc(OCC(=O)N2CCOCC2)cc1	n	n	n	n	n	n
NCC12CC3CC(C1)CC(c1ccc(Cl)cc1)(C3)C2	n	n	n	n	n	n
O=C(Nc1ccc2oc(-c3ccccc3F)nc2c1)c1ccccc1F	x	x	n	x	x	x
COc1cc(Cl)ccc1OCc1cc(C(=O)NC(C)Cc2cccnc2)no1 (configuration not stated)	x	x	n	x	x	x
CCC(C)(C)C1CCC2(CC1)NC(=O)N(CC(=O)NCCc1c[nH]c3ccccc13)C2=O (configuration not stated)	x	x	n	x	x	x
Cc1ccc(O)c(C(=O)c2cnn(-c3ccccc3)c2)c1	n	n	n	n	n	n
COc1ccc2cc(-c3ccccc3F)ncc2c1	x	x	53	x	x	x
Cc1c(C(=O)NCC2COc3ccccc3O2)oc2ccc(S(=O)(=O)N3CCOCC3)cc12 (configuration not stated)	n	9.1	n	n	n	n
CCCCn1c(/N=C/c2ccc(N(C)C)cc2)nc2ccccc21	n	n	n	60.8	n	n
Cc1nc(NC(=O)CSc2nccn2C)sc1C(=O)N(C)C	x	x	n	x	x	x
COc1ccc(C2C(C#N)=C(N)Oc3cc(C)[nH]c(=O)c32)cc1OC (configuration not stated)	n	n	n	x	x	x
C(=Cc1c[nH]c2ccccc12)c1ccc2ccccc2n1	x	x	71	x	x	x
Cc1ccc(S(=O)(=O)N2CCOCC2)cc1NC(=O)COC(=O)CNC(=O)c1ccc(Oc2ccccc2)cc1	n	n	n	73.0	n	n
COc1ccc(NC(=O)CN(C)C(=O)CSc2ccc(Br)cc2)cc1	x	x	n	x	x	x
C=CCNC(=O)CN1CCN(C(c2ccccc2)c2ccccc2)CC1	x	x	n	x	x	x
Cc1cccn2cc(-c3ccccc3)nc12	n	n	n	69	n	n
COc1ccc(-c2cnnc(N/N=C/c3ccc(O)c(OC)c3)n2)cc1	n	n	59	81	n	n
COc1ccc(OC)c(N2C(=O)CC(NNC(=O)c3ccc4c(c3)OCO4)C2=O)c1 (configuration not stated)	x	x	n	x	x	x
O=C(Nc1cccc(O)c1)c1cc(-c2ccc3c(c2)OCO3)on1	x	x	92	x	x	x
Cc1ccc(CC2CC(=O)N(Cc3ccco3)C2=O)cc1 (configuration not stated)	n	n	n	n	n	n
O=C(Cn1ncc(Cl)c(Cl)c1=O)NCC1CCCCC1	n	n	94.5	n	n	n
SMILES	PPC-1+TRAIL kill	Wee1 stabilizer	TRAIL sens C8	FLuc inh counter	FLuc stim CS	PKD1 inh
COc1ccc(C)c2sc(N(CCCN(C)C)C(=O)c3ccc(S(=O)(=O)N4CCc5ccccc5C4)cc3)nc12	x	x	93.2	x	x	x
CCCCc1ccc(S(=O)(=O)NC(=O)C2(C)CCN2C(=O)c2cccc(F)c2)cc1 (configuration not stated)	x	x	n	x	x	x
CC(=O)Oc1ccc2c(c1)C(=O)c1ccccc1CO2	n	n	n	65.6	n	n
Cc1cc(C)c2c(c1)/C(=C/C(=O)c1ccc(Br)s1)C(=O)N2	n	n	84.2	n	n	n
CCC(=O)Nc1cccc(-c2ccc(N3CCC(C)CC3)nn2)c1	x	x	94	x	x	x
COc1ccc(-c2cn3ccccc3n2)cc1[N+](=O)[O-]	n	n	61	79	n	n
CN1CCN(C(=O)c2cnn3c(C(F)(F)F)cc(-c4ccc5c(c4)OCO5)nc23)CC1	n	n	n	n	n	n
Cc1cc(NC(=O)COC(=O)C2CC2)ccc1Br	x	x	n	x	x	x
CCOC(=O)Cc1csc(NC(=S)NC(=O)c2ccc(C)cc2)n1	n	n	81.9	80.0	n	n
Cc1ccc(-n2c(C)csc2=N)cc1	n	n	n	59	n	n
CCCCN(C(C)=O)c1c(N)n(CCC)c(=O)n(CC(=O)Nc2cc(Cl)cc(Cl)c2)c1=O	n	12	n	n	n	n
CC(NC(=O)c1ccco1)C(=O)NC(C)c1cc(F)c(Cl)cc1Cl (configuration not stated)	x	x	n	x	x	x

From PubChem BioAssay
